From ChEMBL document CHEMBL3792373, “Anti-methicillin resistant Staphylococcus aureus activity, synergism with oxacillin and molecular docking studies of metronidazole-triazole hybrids” (Eur J Med Chem, 2016)
Converted amounts (≈) assume the structure as drawn.

Assays:
Staphylococcus aureus [1] = experiment: Bactericidal activity against methicillin-resistant Staphylococcus aureus isolate 1a assessed as reduction in colony counts at 32 ug/ml after 20 hrs by pour plate method (reference value: 12.73 +/- 0.223 log10CFU/ml); format: functional
Staphylococcus aureus [2] = experiment: Antimicrobial activity against methicillin-resistant Staphylococcus aureus isolate 21a after 24 hrs by agar plate dilution method; format: functional
Summary of the method: (§1)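 Clinical MRSA isolates from axilla/nasal swabs, identified by mannitol salt agar, Gram stain and coagulase test. Agar plate dilution with compound series 0.03–128 µg/mL. Inoculum suspended in water to McFarland 0.5. Incubation 24 h at 37 °C. MIC read as the lowest level without white growth spots. Dilution series quality-controlled with S. aureus NCTC 6571.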

Staphylococcus aureus [3] = experiment: Antimicrobial activity against methicillin-resistant Staphylococcus aureus isolate 2a after 24 hrs by agar plate dilution method in presence of oxacillin (1:1); format: functional
Summary of the method: (§2)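 Test compound and oxacillin mixed 1:1, each at 32 µg/mL in the mixture, then serially diluted into agar plates. Clinical MRSA isolates at McFarland 0.5 in water were spotted onto the plates and incubated 24 h at 37 °C. Growth was read as white spots. NCTC 6571 S. aureus served as the dilution-series control.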

Staphylococcus aureus [4] = experiment: Antimicrobial activity against methicillin-resistant Staphylococcus aureus isolate 4a after 24 hrs by agar plate dilution method in presence of oxacillin (1:1); format: functional; summary of the method: as §2
Staphylococcus aureus [5] = experiment: Antimicrobial activity against methicillin-resistant Staphylococcus aureus isolate 19a after 24 hrs by agar plate dilution method in presence of oxacillin (1:1); format: functional; summary of the method: as §2
Staphylococcus aureus [6] = experiment: Antimicrobial activity against methicillin-resistant Staphylococcus aureus isolate 30a after 24 hrs by agar plate dilution method; format: functional; summary of the method: as §1
Staphylococcus aureus [7] = experiment: Antimicrobial activity against methicillin-resistant Staphylococcus aureus isolate 27a after 24 hrs by agar plate dilution method; format: functional; summary of the method: as §1
Staphylococcus aureus [8] = experiment: Antimicrobial activity against methicillin-resistant Staphylococcus aureus isolate 15a after 24 hrs by agar plate dilution method in presence of oxacillin (1:1); format: functional; summary of the method: as §2
Staphylococcus aureus [9] = experiment: Antimicrobial activity against methicillin-resistant Staphylococcus aureus isolate 1a after 24 hrs by agar plate dilution method in presence of oxacillin (1:1); format: functional; summary of the method: as §2
Staphylococcus aureus [10] = experiment: Antimicrobial activity against methicillin-resistant Staphylococcus aureus isolate 22a after 24 hrs by agar plate dilution method; format: functional; summary of the method: as §1
Staphylococcus aureus [11] = experiment: Antimicrobial activity against methicillin-resistant Staphylococcus aureus isolate 17a after 24 hrs by agar plate dilution method in presence of oxacillin (1:1); format: functional; summary of the method: as §2
Staphylococcus aureus [12] = experiment: Antimicrobial activity against methicillin-resistant Staphylococcus aureus isolate 23a after 24 hrs by agar plate dilution method in presence of oxacillin (1:1); format: functional; summary of the method: as §2
Staphylococcus aureus [13] = experiment: Antimicrobial activity against methicillin-resistant Staphylococcus aureus isolate 18a after 24 hrs by agar plate dilution method; format: functional; summary of the method: as §1
Staphylococcus aureus [14] = experiment: Antimicrobial activity against methicillin-resistant Staphylococcus aureus isolate 3a after 24 hrs by agar plate dilution method in presence of oxacillin (1:1); format: functional; summary of the method: as §2
Staphylococcus aureus [15] = experiment: Bactericidal activity against methicillin-resistant Staphylococcus aureus isolate 1a assessed as reduction in colony counts at 32 ug/ml after 24 hrs by pour plate method (reference value: 12.64 +/- 0.224 log10CFU/ml); format: functional
Staphylococcus aureus [16] = experiment: Antimicrobial activity against methicillin-resistant Staphylococcus aureus isolate 16a after 24 hrs by agar plate dilution method; format: functional; summary of the method: as §1
[17] = Cytotoxicity against human THP1 cells upto 50 uM treated 3 times per week for 14 days by MTT assay; format: cell-based; settings: thp-1, 336 h
Staphylococcus aureus [18] = experiment: Antimicrobial activity against methicillin-resistant Staphylococcus aureus isolate 25a after 24 hrs by agar plate dilution method in presence of oxacillin (1:1); format: functional; summary of the method: as §2
Staphylococcus aureus [19] = experiment: Antimicrobial activity against methicillin-resistant Staphylococcus aureus isolate 3a after 24 hrs by agar plate dilution method; format: functional; summary of the method: as §1
Staphylococcus aureus [20] = experiment: Antimicrobial activity against methicillin-resistant Staphylococcus aureus isolate 21a after 24 hrs by agar plate dilution method in presence of oxacillin (1:1); format: functional; summary of the method: as §2
Staphylococcus aureus [21] = experiment: Antimicrobial activity against methicillin-resistant Staphylococcus aureus isolate 13a after 24 hrs by agar plate dilution method; format: functional; summary of the method: as §1
Staphylococcus aureus [22] = experiment: Antimicrobial activity against methicillin-resistant Staphylococcus aureus isolate 13a after 24 hrs by agar plate dilution method in presence of oxacillin (1:1); format: functional; summary of the method: as §2
Staphylococcus aureus [23] = experiment: Antimicrobial activity against methicillin-resistant Staphylococcus aureus isolate 17a after 24 hrs by agar plate dilution method; format: functional; summary of the method: as §1
Staphylococcus aureus [24] = experiment: Antimicrobial activity against methicillin-resistant Staphylococcus aureus isolate 20a after 24 hrs by agar plate dilution method in presence of oxacillin (1:1); format: functional; summary of the method: as §2
Staphylococcus aureus [25] = experiment: Bactericidal activity against methicillin-resistant Staphylococcus aureus isolate 1a assessed as reduction in colony counts at 32 ug/ml after 16 hrs by pour plate method in presence of oxacillin (1:1) (reference value: 12.50 +/- 0.291 log10CFU/ml); format: functional
Staphylococcus aureus [26] = experiment: Antimicrobial activity against methicillin-resistant Staphylococcus aureus isolate 1a after 24 hrs by agar plate dilution method; format: functional; summary of the method: as §1
Staphylococcus aureus [27] = experiment: Antimicrobial activity against methicillin-resistant Staphylococcus aureus isolate 18a after 24 hrs by agar plate dilution method in presence of oxacillin (1:1); format: functional; summary of the method: as §2
Staphylococcus aureus [28] = experiment: Antimicrobial activity against methicillin-resistant Staphylococcus aureus isolate 14a after 24 hrs by agar plate dilution method in presence of oxacillin (1:1); format: functional; summary of the method: as §2
Staphylococcus aureus [29] = experiment: Antimicrobial activity against methicillin-resistant Staphylococcus aureus isolate 15a after 24 hrs by agar plate dilution method; format: functional; summary of the method: as §1
Staphylococcus aureus [30] = experiment: Bactericidal activity against methicillin-resistant Staphylococcus aureus isolate 1a assessed as reduction in colony counts at 32 ug/ml after 4 hrs by pour plate method (reference value: 6.14 +/- 0.456 log10CFU/ml); format: functional
Staphylococcus aureus [31] = experiment: Antimicrobial activity against methicillin-resistant Staphylococcus aureus isolate 24a after 24 hrs by agar plate dilution method; format: functional; summary of the method: as §1
Staphylococcus aureus [32] = experiment: Antimicrobial activity against methicillin-resistant Staphylococcus aureus isolate 12a after 24 hrs by agar plate dilution method in presence of oxacillin (1:1); format: functional; summary of the method: as §2
Staphylococcus aureus [33] = experiment: Antimicrobial activity against methicillin-resistant Staphylococcus aureus isolate 11a after 24 hrs by agar plate dilution method in presence of oxacillin (1:1); format: functional; summary of the method: as §2
Staphylococcus aureus [34] = experiment: Antimicrobial activity against methicillin-resistant Staphylococcus aureus isolate 8a after 24 hrs by agar plate dilution method; format: functional
Summary of the method: (§3)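 Clinical MRSA isolates, from axilla/nasal swabs and identified by mannitol salt agar, Gram stain and coagulase test. […] Inoculum adjusted to McFarland 0.5 in water. Plates incubated 24 h at 37 °C and scored for growth spots. Dilution series quality-controlled with S. aureus NCTC 6571. Combination lines used a 1:1 mixture with oxacillin.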

Staphylococcus aureus [35] = experiment: Antimicrobial activity against methicillin-resistant Staphylococcus aureus isolate 8a after 24 hrs by agar plate dilution method in presence of oxacillin (1:1); format: functional; summary of the method: as §3
Staphylococcus aureus [36] = experiment: Antimicrobial activity against methicillin-resistant Staphylococcus aureus isolate 11a after 24 hrs by agar plate dilution method; format: functional; summary of the method: as §1
Staphylococcus aureus [37] = experiment: Antimicrobial activity against methicillin-resistant Staphylococcus aureus isolate 5a after 24 hrs by agar plate dilution method; format: functional; summary of the method: as §3
Staphylococcus aureus [38] = experiment: Antimicrobial activity against methicillin-resistant Staphylococcus aureus isolate 26a after 24 hrs by agar plate dilution method in presence of oxacillin (1:1); format: functional; summary of the method: as §2
Staphylococcus aureus [39] = experiment: Antimicrobial activity against methicillin-resistant Staphylococcus aureus isolate 19a after 24 hrs by agar plate dilution method; format: functional; summary of the method: as §1
Staphylococcus aureus [40] = experiment: Antimicrobial activity against methicillin-resistant Staphylococcus aureus isolate 5a after 24 hrs by agar plate dilution method in presence of oxacillin (1:1); format: functional; summary of the method: as §3

## Cc1ncc([N+](=O)[O-])n1CCn1cc(COc2c(Cl)cccc2Cl)nn1
Staphylococcus aureus [1]
  Activity: 5.57 log10CFU/ml
Staphylococcus aureus [2]
  MIC: 4 mg/L (≈ 10.1 µM)
Staphylococcus aureus [3]
  MIC: 1 mg/L
Staphylococcus aureus [4]
  MIC: 2 mg/L
Staphylococcus aureus [5]
  MIC: 2 mg/L
Staphylococcus aureus [6]
  MIC: 64 mg/L (≈ 161 µM)
Staphylococcus aureus [7]
  MIC: 64 mg/L (≈ 161 µM)
Staphylococcus aureus [8]
  MIC: 4 mg/L
Staphylococcus aureus [9]
  MIC: 1 mg/L
Staphylococcus aureus [10]
  MIC: > 128 mg/L
Staphylococcus aureus [11]
  MIC: 1 mg/L
Staphylococcus aureus [12]
  MIC: 4 mg/L
Staphylococcus aureus [13]
  MIC: 32 mg/L (≈ 80.6 µM)
Staphylococcus aureus [14]
  MIC: 1 mg/L
Staphylococcus aureus [15]
  Activity: 5.84 log10CFU/ml
Staphylococcus aureus [16]
  MIC: 32 mg/L (≈ 80.6 µM)
[17]
  Activity: Non-toxic
Staphylococcus aureus [18]
  MIC: 4 mg/L
Staphylococcus aureus [19]
  MIC: 4 mg/L (≈ 10.1 µM)
Staphylococcus aureus [20]
  MIC: 1 mg/L
Staphylococcus aureus [21]
  MIC: 64 mg/L (≈ 161 µM)
Staphylococcus aureus [22]
  MIC: 4 mg/L
Staphylococcus aureus [23]
  MIC: 32 mg/L (≈ 80.6 µM)
Staphylococcus aureus [24]
  MIC: 2 mg/L
Staphylococcus aureus [25]
  Activity: 4.52 log10CFU/ml
Staphylococcus aureus [26]
  MIC: 4 mg/L (≈ 10.1 µM)
Staphylococcus aureus [27]
  MIC: 4 mg/L
Staphylococcus aureus [28]
  MIC: 4 mg/L
Staphylococcus aureus [29]
  MIC: > 128 mg/L
Staphylococcus aureus [30]
  Activity: 5.65 log10CFU/ml
Staphylococcus aureus [31]
  MIC: > 128 mg/L
Staphylococcus aureus [32]
  MIC: 2 mg/L
Staphylococcus aureus [33]
  MIC: 1 mg/L
Staphylococcus aureus [34]
  MIC: 4 mg/L (≈ 10.1 µM)
Staphylococcus aureus [35]
  MIC: 1 mg/L
Staphylococcus aureus [36]
  MIC: 16 mg/L (≈ 40.3 µM)
Staphylococcus aureus [37]
  MIC: 4 mg/L (≈ 10.1 µM)
Staphylococcus aureus [38]
  MIC: 4 mg/L
Staphylococcus aureus [39]
  MIC: 32 mg/L (≈ 80.6 µM)
Staphylococcus aureus [40]
  MIC: 1 mg/L
